# According to publication PMC9989852 (Food and chemical toxicology : an international journal …, 2022):
# How the values were obtained:
# [1] = system: auricular draining lymph nodes (dLNs); experiment: Draining lymph node phenotyping by flow cytometry after 28-day dermal exposure; type: in vivo, B6C3F1 mice; conditions: 28 days
# Method in brief: (§1)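 Female B6C3F1 mice (5/group) received 25 μl/ear daily to the dorsal ears in acetone. About 24 h after the last dose, tissues went into RPMI: both auricular dLNs, half spleen and one ear pinna. Single-cell suspensions were acquired on an LSR II, with populations gated per supplemental strategy and FMO gating controls. Results are mean ± SE, n=5, by one-way ANOVA.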
# spleen = experiment: Spleen phenotyping by flow cytometry after 28-day dermal exposure; type: in vivo, B6C3F1 mice; conditions: 28 days
# Method in brief: as §1
# kidney, spleen = experiment: Kidney and spleen histopathology after 28-day dermal exposure; type: in vivo, B6C3F1 mice; conditions: 1.25–5%, 28 days, data not shown
# Method in brief: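 Female B6C3F1 mice (5/group) received 25 μl/ear on the dorsal ear surfaces daily, with acetone as vehicle. Tissues were formalin-fixed about 24 h after the last dose: liver remainder, half spleen, right kidney and half ear pinna. Sections were paraffin-embedded, cut at 5 μm and stained with H&E. A veterinary pathologist read them per STP guideline and graded 1 (minimal) to 5 (severe) by extent.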
# [2] = PFAS concentration in serum; type: in vivo, B6C3F1 mice; conditions: 5%, dermal, 28 days
# Method in brief: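 Serum came by cardiac puncture about 24 h after the final daily ear dose (25 μl/ear, acetone vehicle; female B6C3F1 mice). Samples underwent solid-phase extraction and LC/MS/MS. Short-chain analytes were quantified as linear isomer only; the legacy comparator was quantified as linear plus branched. Data are mean ± SE of 4–5 mice, one-way ANOVA with Dunnett's vs vehicle.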
# B6C3F1 mice = experiment: Organ weights and body weight after 28-day dermal exposure; type: in vivo; conditions: 28 days
# ear pinna = experiment: Skin; type: in vivo, B6C3F1 mice; conditions: dermal, 28 days
# Method in brief: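 Dosing was daily topical to both dorsal ears (25 μl/ear, acetone vehicle) in female B6C3F1 mice. Liver caudate lobe or half ear pinna was stored in RNAlater and homogenized in RLT buffer. RNA was isolated on RNeasy columns with DNase, and 1–2 μg was reverse-transcribed. TaqMan real-time PCR was read as 2−ΔΔCT vs vehicle, normalized to β-actin. Statistics: ANOVA/Dunnett's, or Kruskal-Wallis/Dunn's for unequal variance.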
smiles,measurement,setting,value
"O=C(O)C(F)(F)C(F)(F)C(F)(F)C(F)(F)F [PFPeA, perfluoropentanoic acid]",dLN B-cells cell number,[1]; 1.25%,8.67 ± 0.72 × 10^5
same,dLN B-cells frequency,[1]; 1.25%,14.18 ± 0.59%
same,dLN CD4^+ cell number,[1]; 1.25%,2.63 ± 0.27 × 10^6
same,dLN CD4^+ frequency,[1]; 1.25%,42.52 ± 0.79%
same,dLN CD8^+ cell number,[1]; 1.25%,18.60 ± 0.18 × 10^5
same,dLN CD8^+ frequency,[1]; 1.25%,30.24 ± 0.44%
same,dLN CD11b+ cell number,[1]; 1.25%,7.21 ± 1.61 × 10^4
same,dLN CD11b+ frequency,[1]; 1.25%,1.26 ± 0.29%
same,dLN CD86 B-cells,[1]; 1.25%,1140.40 ± 46.06 MFI
same,dLN CD86 DCs,[1]; 1.25%,42.60 ± 1.44 MFI x 10^2
same,dLN Dendritic Cells cell number,[1]; 1.25%,6.24 ± 0.42 × 10^4
same,dLN Dendritic Cells frequency,[1]; 1.25%,1.02 ± 0.03%
same,dLN Eosinophils cell number,[1]; 1.25%,20.90 ± 7.02 × 10^2
same,dLN MHCII B-cells,[1]; 1.25%,105.00 ± 1.83 MFI × 10^2
same,dLN NK cell number,[1]; 1.25%,3.23 ± 0.30 × 10^4
same,dLN NK frequency,[1]; 1.25%,0.53 ± 0.03%
same,dLN Neutrophils cell number,[1]; 1.25%,12.30 ± 1.75 × 10^2
same,dLN Total Cellularity,[1]; 1.25%,6.15 ± 0.57 × 10^6
same,dLN B-cells cell number,[1]; 2.5%,12.60 ± 2.36 × 10^5
same,dLN B-cells frequency,[1]; 2.5%,15.00 ± 0.92 %
same,dLN CD4^+ cell number,[1]; 2.5%,3.34 ± 0.55 × 10^6
same,dLN CD4^+ frequency,[1]; 2.5%,39.54 ± 0.62 %
same,dLN CD8^+ cell number,[1]; 2.5%,25.00 ± 3.80 × 10^5
same,dLN CD8^+ frequency,[1]; 2.5%,29.96 ± 0.86%
same,dLN CD11b+ cell number,[1]; 2.5%,17.00 ± 4.33 × 10^4
same,dLN CD11b+ frequency,[1]; 2.5%,1.92 ± 0.19%
same,dLN CD86 B-cells,[1]; 2.5%,1131.40 ± 96.26 MFI
same,dLN CD86 DCs,[1]; 2.5%,40.30 ± 1.05 MFI x 10^2
same,dLN Dendritic Cells cell number,[1]; 2.5%,10.40 ± 1.31 × 10^4
same,dLN Dendritic Cells frequency,[1]; 2.5%,1.31 ± 0.15%
same,dLN Eosinophils cell number,[1]; 2.5%,81.90 ± 15.70 × 10^2
same,dLN MHCII B-cells,[1]; 2.5%,115.00 ± 6.25 MFI × 10^2
same,dLN NK cell number,[1]; 2.5%,5.52 ± 0.71 × 10^4
same,dLN NK frequency,[1]; 2.5%,0.69 ± 0.07%
same,dLN Neutrophils cell number,[1]; 2.5%,19.10 ± 3.38 × 10^2
same,dLN Total Cellularity,[1]; 2.5%,8.45 ± 1.43 × 10^6
same,dLN B-cells cell number,[1]; 5%,17.00 ± 1.58 × 10^5
same,dLN B-cells frequency,[1]; 5%,16.22 ± 0.70 %
same,dLN CD4^+ cell number,[1]; 5%,3.99 ± 0.36 × 10^6
same,dLN CD4^+ frequency,[1]; 5%,38.02 ± 0.95 %
same,dLN CD8^+ cell number,[1]; 5%,30.20 ± 0.23 × 10^5
same,dLN CD8^+ frequency,[1]; 5%,28.88 ± 0.40%
same,dLN CD11b+ cell number,[1]; 5%,24.00 ± 3.48 × 10^4
same,dLN CD11b+ frequency,[1]; 5%,2.26 ± 0.17%
same,dLN CD86 B-cells,[1]; 5%,1188.80 ± 47.41 MFI
same,dLN CD86 DCs,[1]; 5%,36.80 ± 2.23 MFI x 10^2
same,dLN Dendritic Cells cell number,[1]; 5%,12.60 ± 1.09 × 10^4
same,dLN Dendritic Cells frequency,[1]; 5%,1.21 ± 0.08%
same,dLN Eosinophils cell number,[1]; 5%,140.00 ± 23.00 × 10^2
same,dLN MHCII B-cells,[1]; 5%,126.00 ± 6.53 MFI × 10^2
same,dLN NK cell number,[1]; 5%,7.50 ± 0.56 × 10^4
same,dLN NK frequency,[1]; 5%,0.73 ± 0.05%
same,dLN Neutrophils cell number,[1]; 5%,22.40 ± 5.58 × 10^2
same,dLN Total Cellularity,[1]; 5%,10.50 ± 0.93 × 10^6
same,spleen NK cell frequency,spleen; 1.25%,increase
same,spleen MFI of CD86 on B-cells,spleen; 2.5%,increase
same,spleen MFI of MHCII on B-cells,spleen; 2.5%,increase
same,spleen NK cell frequency,spleen; 2.5%,increase
same,spleen number of CD4^+ T-cells,spleen; 2.5%,significant decrease
same,spleen number of CD11b + Ly6C− cells,spleen; 2.5%,significant decrease
same,spleen MFI of CD86 on B-cells,spleen; 5%,increase
same,spleen MFI of MHCII on B-cells,spleen; 5%,increase
same,spleen NK cell frequency,spleen; 5%,increase
same,microscopic observations in the kidney or the spleen,"kidney, spleen","No PFPeA, PFHxA, or PFHpA-related microscopic observations"
same,PFAS serum concentration vs vehicle,[2],significant increase
same,body weight or overt signs of toxicity,B6C3F1 mice; 1.25–5%,no changes
same,"Liver weight (% body weight), increase vs vehicle-treated mice",B6C3F1 mice; 5%,12%
same,skin Krt10 gene expression,ear pinna; 1.25%,increased
same,skin Pparγ gene expression,ear pinna; 1.25%,decreased
same,skin Pparδ gene expression,ear pinna; 1.25–5%,no changes
same,skin Krt10 gene expression,ear pinna; 2.5%,increased
same,skin Pparγ gene expression,ear pinna; 2.5%,decreased
same,skin Flg gene expression,ear pinna; 5%,increased
same,"skin Il6 gene expression, increase",ear pinna; 5%,2.5 fold
same,skin Krt10 gene expression,ear pinna; 5%,increased
same,skin PPARα gene expression,ear pinna; 5%,decreased
same,skin Pparγ gene expression,ear pinna; 5%,decreased
same,"skin S100a7a gene expression, increase",ear pinna; 5%,42.5 fold
same,"skin Serpine1 gene expression, increase",ear pinna; 5%,3 fold
same,"skin Tslp gene expression, increase",ear pinna; 5%,3 fold
